Source: ChEMBL document CHEMBL1123016, “Synthesis and biological activities of analogues of angiotensins II and III containing O-methyltyrosine and D-tryptophan” (J Med Chem, 1985)
Square brackets hold non-standard residues; d marks the D form. Peptide text beside a SMILES is read from it. Sar = CNCC(=O)O

What was measured:
Rattus norvegicus [1] = species on record: Rattus norvegicus; test: Compound was tested for antagonist activity in rat isolated uterus assay; pA2 is the negative logarithm of the concentration of antagonist that reduces the response to an ED50 dose of angiotensin II to the response to half the ED50 dose; type: functional; conditions: read-out: pA2 (converted)
Summary of the method: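 Isolated uterus from diethylstilbestrol-primed female Sprague-Dawley rats (150-250 g), challenged every 12 min. Antagonist was given 2 min before an ED50 dose of ANG II. Where antagonism appeared non-competitive, each tissue received a single "pA2 dose" and the ANG II response was measured after 2 min (mean of four determinations). Otherwise values are mean ± SEM (number of animals).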

Rattus norvegicus [2] = species on record: Rattus norvegicus; test: Compound was tested for agonist activity in rat isolated uterus assay; type: functional
Summary of the method: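 Uteri from diethylstilbestrol-primed female Sprague-Dawley rats (150-250 g). Peptides were stored lyophilized at -20 °C, with 1 mg/mL stock solutions made weekly and assay dilutions made daily. Tissue was challenged every 12 min. Agonist activity is expressed relative to ANG II = 100%, as mean ± SEM with the number of animals.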

CC[C@H](C)[C@H](NC(=O)[C@H](Cc1ccc(OC)cc1)NC(=O)[C@@H](NC(=O)[C@H](CCCN=C(N)N)NC(=O)CNC)C(C)C)C(=O)N[C@@H](Cc1c[nH]cn1)C(=O)N1CCC[C@H]1C(=O)N[C@@H](Cc1ccccc1)C(=O)O
Kb (Rattus norvegicus [1]): 7.94 nM | Activity (Rattus norvegicus [2]): <0.1%

CC[C@H](C)[C@H](NC(=O)[C@H](Cc1ccc(O)cc1)NC(=O)[C@@H](NC(=O)[C@@H](N)CCCN=C(N)N)C(C)C)C(=O)N[C@@H](Cc1c[nH]cn1)C(=O)N1CCC[C@H]1C(=O)N[C@@H](Cc1c[nH]c2ccccc12)C(=O)O
Kb (Rattus norvegicus [1]): 200 nM | Activity (Rattus norvegicus [2]): <0.1%

CC[C@H](C)[C@H](NC(=O)[C@@H]1CCCN1C(=O)[C@H](Cc1c[nH]cn1)NC(=O)[C@@H](NC(=O)[C@H](Cc1ccc(OC)cc1)NC(=O)[C@@H](NC(=O)[C@H](CCCN=C(N)N)NC(=O)CNC)C(C)C)[C@@H](C)CC)C(=O)O
Kb (Rattus norvegicus [1]): 63.1 nM | Activity (Rattus norvegicus [2]): <0.1%

CC[C@H](C)[C@H](NC(=O)[C@H](Cc1ccc(OC)cc1)NC(=O)[C@@H](NC(=O)[C@@H](N)CCCN=C(N)N)C(C)C)C(=O)N[C@@H](Cc1c[nH]cn1)C(=O)N1CCC[C@H]1C(=O)N[C@@H](Cc1ccccc1)C(=O)O
Kb (Rattus norvegicus [1]): > 1000 nM | Activity (Rattus norvegicus [2]): <0.1%

CC[C@H](C)[C@H](NC(=O)[C@H](Cc1ccc(OC)cc1)NC(=O)[C@@H](NC(=O)[C@H](CCCN=C(N)N)NC(=O)CNC)C(C)C)C(=O)N[C@@H](Cc1c[nH]cn1)C(=O)N1CCC[C@H]1C(=O)N[C@@H](Cc1c[nH]c2ccccc12)C(=O)O
Kb (Rattus norvegicus [1]): 79.4 nM | Activity (Rattus norvegicus [2]): <0.1%

CC[C@H](C)[C@H](NC(=O)[C@H](Cc1ccc(OC)cc1)NC(=O)[C@@H](NC(=O)[C@@H](N)CCCN=C(N)N)C(C)C)C(=O)N[C@@H](Cc1c[nH]cn1)C(=O)N1CCC[C@H]1C(=O)N[C@@H](Cc1c[nH]c2ccccc12)C(=O)O
Kb (Rattus norvegicus [1]): > 1000 nM | Activity (Rattus norvegicus [2]): <0.1%

CC[C@H](C)[C@H](NC(=O)[C@@H]1CCCN1C(=O)[C@H](Cc1c[nH]cn1)NC(=O)[C@@H](NC(=O)[C@H](Cc1ccc(OC)cc1)NC(=O)[C@@H](NC(=O)[C@@H](N)CCCN=C(N)N)C(C)C)[C@@H](C)CC)C(=O)O
Kb (Rattus norvegicus [1]): > 1000 nM | Activity (Rattus norvegicus [2]): <0.1%

CC[C@H](C)[C@H](NC(=O)[C@H](Cc1ccc(O)cc1)NC(=O)[C@@H](NC(=O)[C@H](CCCN=C(N)N)NC(=O)CNC)C(C)C)C(=O)N[C@@H](Cc1c[nH]cn1)C(=O)N1CCC[C@H]1C(=O)N[C@@H](Cc1c[nH]c2ccccc12)C(=O)O
Kb (Rattus norvegicus [1]): 20 nM | Activity (Rattus norvegicus [2]): <0.1%

CC[C@H](C)[C@H](NC(=O)[C@@H]1CCCN1C(=O)[C@H](Cc1c[nH]cn1)NC(=O)[C@@H](NC(=O)[C@H](Cc1ccc(O)cc1)NC(=O)[C@@H](NC(=O)[C@H](CCCN=C(N)N)NC(=O)CNC)C(C)C)[C@@H](C)CC)C(=O)O
Kb (Rattus norvegicus [1]): 2 nM | Activity (Rattus norvegicus [2]): <0.1%

CC[C@H](C)[C@H](NC(=O)[C@H](Cc1c[nH]c2ccccc12)NC(=O)[C@@H](NC(=O)[C@@H](N)CCCN=C(N)N)C(C)C)C(=O)N[C@@H](Cc1c[nH]cn1)C(=O)N1CCC[C@H]1C(=O)N[C@@H](Cc1ccccc1)C(=O)O (H-RVWIHPF-OH)
Kb (Rattus norvegicus [1]): > 1000 nM | Activity (Rattus norvegicus [2]): <0.1%

CC[C@H](C)[C@H](NC(=O)[C@@H]1CCCN1C(=O)[C@H](Cc1c[nH]cn1)NC(=O)[C@@H](NC(=O)[C@H](Cc1c[nH]c2ccccc12)NC(=O)[C@@H](NC(=O)[C@@H](N)CCCN=C(N)N)C(C)C)[C@@H](C)CC)C(=O)O (H-RVWIHPI-OH)
Kb (Rattus norvegicus [1]): > 1000 nM | Activity (Rattus norvegicus [2]): <0.1%

CC[C@H](C)[C@H](NC(=O)[C@H](Cc1c[nH]c2ccccc12)NC(=O)[C@@H](NC(=O)[C@H](CCCN=C(N)N)NC(=O)CNC)C(C)C)C(=O)N[C@@H](Cc1c[nH]cn1)C(=O)N1CCC[C@H]1C(=O)N[C@@H](Cc1ccccc1)C(=O)O (H-[Sar]RVWIHPF-OH)
Kb (Rattus norvegicus [1]): > 1000 nM | Activity (Rattus norvegicus [2]): <0.1%
